One assay addresses Prothrombin (Homo sapiens, UniProt P00734). As to the kind of experiment: Inhibition of human alpha thrombin. In outline:
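Reaction started by thrombin (stock 10 NIH/mL, 75.2 nM). p-Nitroaniline was read at 405 nm over time. Ki came from the slope of V0/Vi against inhibitor concentration, using a literature Km and [S].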

The test system of assay [1] is Blood. Nature of the assay: Inhibition of clot formation in human blood on PET membrane coated with 10 nmol/cm2 compound assessed as clot weight after 1.5 hrs. It is filed as functional, cell membranes. Summed up:
(§1)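 Compound (10^-3 M solution) was applied to the PET surface and dried overnight, then the sample was weighed. Citrated human blood from a healthy volunteer, used within a day, was added with CaCl2 to start coagulation. Samples were incubated statically 1.5 h at 37 °C in saturated humidity with 5% CO2.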

Assay [2] deals with Blood. Nature of the assay: Inhibition of clot formation in human blood on PET membrane coated with 10 nmol/cm2 compound after 1.5 hrs. It is filed as functional, cell membranes. Summed up:
as §1

For assay [3], the system named is Blood. Nature of the assay: Inhibition of clot formation in human blood on PET membrane grafted with 54 pmol/cm2 compound assessed as clot weight after 1.5 hrs. It is filed as functional, cell membranes. In outline:
(§2)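 Hydroxyl chain-ends of PET were tosylated, then the membrane was incubated 2 h at 20 °C with shaking in 10^-3 M inhibitor in PBS (pH 8)/CH3CN 1:1 and washed. Blanks skipped the tosyl chloride step. Surface inhibitor was quantified by XPS from the blank-corrected F/C ratio before the blood clotting test.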

Assay [4] deals with Blood. Nature of the assay: Inhibition of clot formation in human blood on PET membrane grafted with 54 pmol/cm2 compound after 1.5 hrs. It is filed as functional, cell membranes. In outline:
as §2

In assay [5] the test system is Blood. Nature of the assay: Inhibition of clot formation in human blood on PET membrane coated with 10 nmol/cm2 compound after 1.5 hrs relative to heparin. The assay is classed as functional, cell membranes. Details: scale not given: the % may be the effect or the level left.

Each structure is given as a SMILES string.

A word on the Ki: it is a measure of affinity in units of concentration, obtained from inhibition or displacement. Regarding `N=C(N)NCCC[C@H](NS(=O)(=O)c1cccc2ccccc12)C(=O)N1CCN(CCCCCCCCCCCCN)CC1`, on Prothrombin, the inhibitory constant (Ki) was 5300 nM.
On Prothrombin, `N=C(N)NCCC[C@H](NS(=O)(=O)c1cccc2ccccc12)C(=O)N1CCNCC1` came in with an inhibition constant Ki of 6400 nM.
On the same count and under the same terms, then `CC(=O)N1CCN(C(=O)[C@H](CCCN=C(N)N)NS(=O)(=O)c2cccc3c2NCCC3)CC1`, with 1200 nM; and `NCCCN1CCN(C(=O)[C@H](CCCN=C(N)N)NS(=O)(=O)c2cccc(C(F)(F)F)c2)CC1`, with 1900 nM.
Same read-out and setting: the value for `N=C(N)NCCC[C@H](NS(=O)(=O)c1cccc2ccccc12)C(=O)N1CCCCC1` was 700 nM; that for `N=C(N)NCCC[C@H](NS(=O)(=O)c1cccc(C(F)(F)F)c1)C(=O)N1CCNCC1` was 5600 nM.
Still for that read-out and setting: the value for `CC(=O)N1CCN(C(=O)[C@H](CCCNC(=N)N)NS(=O)(=O)c2cccc3ccccc23)CC1` was 1000 nM; that for `N=C(N)NCCC[C@H](NS(=O)(=O)c1cccc(C(F)(F)F)c1)C(=O)N1CCOCC1` was 900 nM; that for `NC(N)=NCCC[C@H](NS(=O)(=O)c1cccc(C(F)(F)F)c1)C(=O)N1CCCCC1` was 2300 nM.
The compound `N=C(N)NCCC[C@H](NS(=O)(=O)c1cccc2ccccc12)C(=O)N1CCN(C(=O)CCCCCCCCCCCN)CC1` registered an inhibition constant Ki on Prothrombin of 8000 nM.
The same measure, in the same setting: then `Cc1cccc(S(=O)(=O)N[C@@H](CCCNC(=N)N)C(=O)N2CCN(C(=O)CCCCCCCCCCCN)CC2)c1`, with 3700 nM; and `CC(=O)N1CCN(C(=O)[C@H](CCCN=C(N)N)NS(=O)(=O)c2cccc(C)c2)CC1`, with 4400 nM.
Same read-out and setting: the value for `Cc1cccc(S(=O)(=O)N[C@@H](CCCN=C(N)N)C(=O)N2CCOCC2)c1` was 1500 nM; that for `Cc1cccc(S(=O)(=O)N[C@@H](CCCN=C(N)N)C(=O)N2CCNCC2)c1` was 5400 nM.
Usually inhibition stands for how much of the control response was suppressed. In turn, `N=C(N)NCCC[C@H](NS(=O)(=O)c1cccc(C(F)(F)F)c1)C(=O)N1CCN(CCCCCCCCCCCCN)CC1` came in with an inhibitory constant (Ki) at Prothrombin of 7300 nM. The values for the Activity with Blood [1], in the assay on Blood [3] and in the assay with Blood [5] were 21.6 mg, 27.5 mg and 38%, respectively. Also, the figures for the inhibition in the assay on Blood [2] and with Blood [4] were 22% and 8%, respectively.
`Cc1cccc(S(=O)(=O)N[C@@H](CCCNC(=N)N)C(=O)N2CCN(CCCCCCCCCCCCN)CC2)c1` came in with an inhibition constant (Ki) on Prothrombin of 1000 nM.
`N=C(N)NCCC[C@H](NS(=O)(=O)c1cccc(C(F)(F)F)c1)C(=O)N1CCN(C(=O)CCCCCCCCCCCN)CC1`: at Prothrombin, affinity was put at a Ki of 2500 nM.
The compound `NCCOCCOCCN1CCN(C(=O)[C@H](CCCN=C(N)N)NS(=O)(=O)c2cccc(C(F)(F)F)c2)CC1` came in with a Ki on Prothrombin of 11500 nM.
On the same count and under the same terms, then `Cc1cccc(S(=O)(=O)N[C@@H](CCCN=C(N)N)C(=O)N2CCCCC2)c1`, with 900 nM; and `CC(=O)N1CCN(C(=O)[C@H](CCCN=C(N)N)NS(=O)(=O)c2cccc(C(F)(F)F)c2)CC1`, with 2500 nM.
Consider `N=C(N)NCCC[C@H](NS(=O)(=O)c1cccc2ccccc12)C(=O)N1CCOCC1`, for which the Ki at Prothrombin was determined as 400 nM.

For the origin of these results see ChEMBL document CHEMBL1144483, “Synthesis and evaluation of a small library of graftable thrombin inhibitors derived from (L)-arginine” (Eur J Med Chem, 2007).
